As a reminder, the CC50 is the concentration at which the toxic effect on the cells reaches its halfway point. The LD50 is the dose expected to kill half of the subjects tested.

The nature of data set [1]: Cytotoxicity against african green monkey Vero 76 cells assessed as cell viability after 3 to 5 days. In kind it is cell-based. As to conditions: chlorocebus sabaeus.
A short description of data set [2]: Selectivity index, ratio of CC50 for african green monkey Vero 76 cells to EC50 for Punta Toro virus Adames. In kind it is toxicity, cell-based. The following applies: read-out: Ratio CC50/EC50.
Data set [3] deals with Mus musculus. Description: % Compound cleared in virus-infected po dosed mouse after 6 hrs. In kind it is ADME, organism-based. The following applies: in vivo.
Data set [4] is described as follows: Selectivity index, ratio of CC50 for african green monkey Vero 76 cells to EC50 for La Crosse virus. It counts as toxicity, cell-based. The following applies: read-out: Ratio CC50/EC50.
A short description of data set [5]: Selectivity index, ratio of CC50 for african green monkey Vero cells to EC50 for Pichinde virus An 4763. It counts as toxicity, cell-based. As to conditions: read-out: Ratio CC50/EC50.
The nature of data set [6]: Selectivity index, ratio of CC50 for african green monkey Vero cells to EC50 for Junin virus Candid-1. In kind it is toxicity, cell-based. As to conditions: read-out: Ratio CC50/EC50.
Data set [7] can be described thus: Selectivity index, ratio of CC50 for african green monkey Vero 76 cells to EC50 for Sandfly fever Naples virus. It counts as toxicity, cell-based. As to conditions: read-out: Ratio CC50/EC50.
Data set [8] can be described thus: Cytotoxicity against african green monkey Vero cells after 7 to 8 days by neutral-red dye uptake assay. It counts as cell-based. The following applies: chlorocebus sabaeus. The procedure, abridged:
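Subconfluent (50-70%) Vero cells received half-log drug dilutions without virus and were held at 37°C, 5% CO2 for 7-8 days. Cells were stained with 0.034% neutral red for 2 h, and the dye was extracted 30 min in ethanol with Sorenson's citrate buffer. Absorbance was read at 540 nm as % of untreated controls. CC50 was derived by regression.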

Data set [9] relates to Syrian golden hamster. As to conditions: in vivo, po, 72 h.
Data set [10] in a line: Metabolic stability in po dosed mouse assessed as drug remaining after 6 hrs. As to conditions: in vivo, read-out: Stability. In kind it is ADME, organism-based.
The nature of data set [11]: Selectivity index, ratio of CC50 for african green monkey Vero 76 cells to EC50 for Rift Valley fever virus MP-12. In kind it is toxicity, cell-based. The following applies: read-out: Ratio CC50/EC50.
The species named for data set [12] is Mus musculus. The following applies: in vivo, po.
Data set [13] in a line: Selectivity index, ratio of CC50 for african green monkey Vero cells to EC50 for Tacaribe virus TRVL11573. It counts as toxicity, cell-based. The following applies: read-out: Ratio CC50/EC50.

Regarding `NC(=O)c1nc(F)c[nH]c1=O` [FAVIPIRAVIR], the cytotoxic concentration (CC50) in [1] was greater than 6260 µM; in data set [8], 1110 µM. For the same molecule, the selectivity ratio in [2] was greater than 33; in data set [4], greater than 199; in [5], 186; in data set [6], 239; in [7], greater than 55; in [11] it was greater than 196. In [13], the selectivity ratio turned out to be 227. Moreover, in data set [3], the “%Cleared” value was greater than 90%. The LD50 in [9] is 1500 mg/kg/day; in data set [12], 707 mg/kg/day. Further, in data set [10], the remaining at 6 h was 10%.

The values are drawn from ChEMBL document CHEMBL1154414, “In vitro and in vivo activities of T-705 against arenavirus and bunyavirus infections” (Antimicrob Agents Chemother, 2007).
